Measured values reported in ChEMBL document CHEMBL1687785, “ampG gene of Pseudomonas aeruginosa and its role in β-lactamase expression” (2010).
Values after ≈ are worked out from the molar mass of the structure shown.

Tests used:
Type in all cases: functional
Pseudomonas aeruginosa [1] = test: Antimicrobial activity against Pseudomonas aeruginosa isolate 11 obtained from cystic fibrosis patients after 16 to 20 hrs by broth microdilution method
Procedure, shortened: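 CLSI broth microdilution: 2-fold serial antibiotic dilutions in Mueller-Hinton broth, inoculated with about 10^4 cells per 100 μl from starter cultures grown to OD600 0.5. MIC is the lowest concentration preventing growth after 16-20 h at 37°C. Triplicate.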

Pseudomonas aeruginosa [2] = test: Antimicrobial activity against ampD, ampDh2, ampDh3 deficient Pseudomonas aeruginosa PAO1 after 16 to 20 hrs by broth microdilution method in presence of 120 uM carbonyl cyanide m-chlorophenyl-hydrazone
Procedure, shortened: (§1)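 CLSI broth microdilution in Mueller-Hinton broth with serial antibiotic dilutions. CCCP was added from a 10 mM DMSO stock to 120 μM final, then the bacterial culture was added as inoculum (about 10^4 cells from OD600 0.5 starter cultures). MIC was the lowest concentration preventing growth after 16 to 20 h at 37°C, run in triplicate.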

Pseudomonas aeruginosa [3] = test: Antimicrobial activity against Pseudomonas aeruginosa isolate 4 obtained from cystic fibrosis patients after 16 to 20 hrs by broth microdilution method in presence of 120 uM carbonyl cyanide m-chlorophenyl-hydrazone; procedure, shortened: as §1
Pseudomonas aeruginosa [4] = test: Antimicrobial activity against Pseudomonas aeruginosa isolate 17 obtained from cystic fibrosis patients after 16 to 20 hrs by broth microdilution method in presence of 120 uM carbonyl cyanide m-chlorophenyl-hydrazone; procedure, shortened: as §1
Pseudomonas aeruginosa [5] = test: Antimicrobial activity against Pseudomonas aeruginosa isolate 4 obtained from cystic fibrosis patients after 16 to 20 hrs by broth microdilution method
Procedure, shortened: (§2)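 CLSI broth microdilution in Mueller-Hinton broth, serial 2-fold antibiotic dilutions. Inoculum about 10^4 cells per well, taken from starter cultures grown to OD600 0.5. MIC was the lowest antibiotic concentration preventing growth after 16 to 20 h at 37°C. Each MIC was determined in triplicate.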

Pseudomonas aeruginosa [6] = test: Antimicrobial activity against ampD, ampDh2, ampDh3 and ampG deficient Pseudomonas aeruginosa PAO1 after 16 to 20 hrs by broth microdilution method in presence of 120 uM carbonyl cyanide m-chlorophenyl-hydrazone; procedure, shortened: as §1
Pseudomonas aeruginosa [7] = test: Antimicrobial activity against ampG deficient Pseudomonas aeruginosa PAK after 16 to 20 hrs by broth microdilution method; procedure, shortened: as §2
Pseudomonas aeruginosa [8] = test: Antimicrobial activity against Pseudomonas aeruginosa isolate 9 obtained from cystic fibrosis patients after 16 to 20 hrs by broth microdilution method; procedure, shortened: as §2
Pseudomonas aeruginosa [9] = test: Antimicrobial activity against Pseudomonas aeruginosa isolate 8 obtained from cystic fibrosis patients after 16 to 20 hrs by broth microdilution method; procedure, shortened: as §2

SMILES: CC1(C)S[C@@H]2[C@H](NC(=O)[C@H](N)c3ccccc3)C(=O)N2[C@H]1C(=O)O [AMPICILLIN]
- MIC (Pseudomonas aeruginosa [1]): 512 mg/L (≈ 1470 µM)
- MIC (Pseudomonas aeruginosa [2]): 64 mg/L
- MIC (Pseudomonas aeruginosa [3]): 512 mg/L
- MIC (Pseudomonas aeruginosa [4]): 8 mg/L
- MIC (Pseudomonas aeruginosa [5]): 512 mg/L (≈ 1470 µM)
- MIC (Pseudomonas aeruginosa [6]): 16 mg/L
- MIC (Pseudomonas aeruginosa [7]): 32 mg/L (≈ 91.6 µM)
- MIC (Pseudomonas aeruginosa [8]): 512 mg/L (≈ 1470 µM)
- MIC (Pseudomonas aeruginosa [9]): 256 mg/L (≈ 733 µM)
